Source: the M2OR odorant receptor database

Key:
Settings in all cases: stereoisomer not certain
[1] = target: T1, OR10G2 (Homo sapiens) (UniProt Q8NGC3)
T1 sequence (whole entry): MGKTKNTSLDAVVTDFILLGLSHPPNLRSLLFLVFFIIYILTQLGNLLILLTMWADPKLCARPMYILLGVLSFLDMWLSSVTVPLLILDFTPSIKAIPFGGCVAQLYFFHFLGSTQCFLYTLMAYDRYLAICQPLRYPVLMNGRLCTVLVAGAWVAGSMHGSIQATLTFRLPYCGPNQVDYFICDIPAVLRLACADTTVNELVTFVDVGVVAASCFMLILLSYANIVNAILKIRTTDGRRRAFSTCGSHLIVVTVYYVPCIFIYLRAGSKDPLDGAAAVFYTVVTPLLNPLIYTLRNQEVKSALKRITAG
Summary of the method: (§1)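 Each receptor–molecule pair is labelled responsive or non-responsive (inactive) according to whether the original authors judged the measured signal statistically different from baseline. The data were taken from the main text and supplementary material of published papers and checked for typos and inconsistencies. Assay methods differed by source, with transient luciferase assays in mammalian cell lines being common.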

[2] = target: T2, OR10G3 (Homo sapiens) (UniProt Q8NGC4)
T2 sequence (whole entry): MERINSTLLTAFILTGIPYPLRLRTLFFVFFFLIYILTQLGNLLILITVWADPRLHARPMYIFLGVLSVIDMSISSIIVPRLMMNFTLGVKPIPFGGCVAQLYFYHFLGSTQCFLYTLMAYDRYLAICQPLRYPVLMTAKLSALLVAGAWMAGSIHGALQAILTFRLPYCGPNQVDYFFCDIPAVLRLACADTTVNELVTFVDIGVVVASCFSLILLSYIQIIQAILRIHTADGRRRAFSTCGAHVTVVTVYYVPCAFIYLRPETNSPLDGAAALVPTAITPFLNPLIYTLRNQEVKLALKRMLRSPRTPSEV
Summary of the method: as §1

[3] = target: T3, OR10G4 (Homo sapiens) (UniProt Q8NGN3)
T3 sequence (whole entry): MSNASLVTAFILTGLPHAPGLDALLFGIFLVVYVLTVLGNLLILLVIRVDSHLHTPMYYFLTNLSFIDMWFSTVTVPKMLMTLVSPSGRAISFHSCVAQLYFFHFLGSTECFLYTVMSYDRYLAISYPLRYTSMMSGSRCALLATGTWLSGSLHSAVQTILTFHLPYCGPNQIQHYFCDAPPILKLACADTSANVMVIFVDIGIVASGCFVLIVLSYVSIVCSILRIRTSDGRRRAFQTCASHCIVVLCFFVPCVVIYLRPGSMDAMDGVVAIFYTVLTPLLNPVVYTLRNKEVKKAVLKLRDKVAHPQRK
Summary of the method: as §1

[4] = target: T4, OR10G6 (Homo sapiens) (UniProt Q8NH81)
T4 sequence (whole entry): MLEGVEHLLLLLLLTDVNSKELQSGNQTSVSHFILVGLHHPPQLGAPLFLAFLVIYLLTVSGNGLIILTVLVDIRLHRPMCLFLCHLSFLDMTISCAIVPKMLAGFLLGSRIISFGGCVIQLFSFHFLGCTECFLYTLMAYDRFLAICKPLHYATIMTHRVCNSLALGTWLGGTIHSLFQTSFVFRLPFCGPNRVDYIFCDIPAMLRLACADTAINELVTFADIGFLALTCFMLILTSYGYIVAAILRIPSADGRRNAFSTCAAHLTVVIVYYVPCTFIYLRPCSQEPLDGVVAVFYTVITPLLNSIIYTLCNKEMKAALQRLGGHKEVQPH
Summary of the method: as §1

[5] = target: T5, OR10G7 (Homo sapiens) (UniProt Q8NGN6)
T5 sequence (whole entry): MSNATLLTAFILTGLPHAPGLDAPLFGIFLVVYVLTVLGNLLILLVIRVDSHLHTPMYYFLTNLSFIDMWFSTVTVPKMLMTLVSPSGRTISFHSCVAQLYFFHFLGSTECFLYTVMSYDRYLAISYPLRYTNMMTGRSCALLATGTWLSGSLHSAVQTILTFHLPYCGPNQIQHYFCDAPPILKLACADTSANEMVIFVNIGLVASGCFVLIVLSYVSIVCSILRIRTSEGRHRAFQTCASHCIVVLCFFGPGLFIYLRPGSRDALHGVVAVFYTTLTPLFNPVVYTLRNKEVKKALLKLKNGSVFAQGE
Summary of the method: as §1

[6] = target: T6, OR10G8 (Homo sapiens) (UniProt Q8NGN5)
T6 sequence (whole entry): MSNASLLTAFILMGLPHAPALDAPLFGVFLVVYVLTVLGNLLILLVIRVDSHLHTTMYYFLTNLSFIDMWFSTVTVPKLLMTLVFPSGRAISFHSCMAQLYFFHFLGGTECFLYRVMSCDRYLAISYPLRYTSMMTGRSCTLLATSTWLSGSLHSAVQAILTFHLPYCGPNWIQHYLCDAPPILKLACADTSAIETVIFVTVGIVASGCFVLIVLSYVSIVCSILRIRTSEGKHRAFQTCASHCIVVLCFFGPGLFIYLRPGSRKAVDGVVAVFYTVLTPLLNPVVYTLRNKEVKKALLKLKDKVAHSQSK
Summary of the method: as §1

[7] = target: T7, OR10G9 (Homo sapiens) (UniProt Q8NGN4)
T7 sequence (whole entry): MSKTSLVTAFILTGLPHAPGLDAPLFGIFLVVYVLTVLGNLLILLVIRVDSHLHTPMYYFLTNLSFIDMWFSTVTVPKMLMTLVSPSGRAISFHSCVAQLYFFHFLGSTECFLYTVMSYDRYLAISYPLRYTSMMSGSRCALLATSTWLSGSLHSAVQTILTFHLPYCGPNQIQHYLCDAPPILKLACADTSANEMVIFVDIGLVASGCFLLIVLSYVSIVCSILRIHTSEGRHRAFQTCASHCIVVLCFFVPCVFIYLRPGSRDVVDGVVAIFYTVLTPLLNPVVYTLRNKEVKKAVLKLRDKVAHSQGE
Summary of the method: as §1

[8] = target: T8, OR10H1 (Homo sapiens) (UniProt Q9Y4A9)
T8 sequence (whole entry): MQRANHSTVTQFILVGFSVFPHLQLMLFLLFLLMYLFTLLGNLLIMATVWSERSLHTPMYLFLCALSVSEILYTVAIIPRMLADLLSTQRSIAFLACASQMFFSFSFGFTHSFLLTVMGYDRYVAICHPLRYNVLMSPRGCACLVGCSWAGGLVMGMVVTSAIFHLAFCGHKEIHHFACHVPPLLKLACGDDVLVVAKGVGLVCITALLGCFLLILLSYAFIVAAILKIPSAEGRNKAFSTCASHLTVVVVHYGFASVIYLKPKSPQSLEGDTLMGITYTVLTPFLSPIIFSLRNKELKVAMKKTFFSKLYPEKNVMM
Summary of the method: as §1

[9] = target: T9, OR10H2 (Homo sapiens) (UniProt O60403)
T9 sequence (whole entry): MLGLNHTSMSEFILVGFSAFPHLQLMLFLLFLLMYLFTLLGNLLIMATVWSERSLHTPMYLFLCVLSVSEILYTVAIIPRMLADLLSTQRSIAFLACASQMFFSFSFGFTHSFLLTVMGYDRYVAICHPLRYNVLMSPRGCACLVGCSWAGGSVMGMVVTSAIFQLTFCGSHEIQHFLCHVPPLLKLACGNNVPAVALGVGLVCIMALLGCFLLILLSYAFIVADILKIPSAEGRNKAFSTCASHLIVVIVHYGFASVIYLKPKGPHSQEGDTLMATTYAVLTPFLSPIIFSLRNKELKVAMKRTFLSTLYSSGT
Summary of the method: as §1

[10] = target: T10, OR10H3 (Homo sapiens) (UniProt O60404)
T10 sequence (whole entry): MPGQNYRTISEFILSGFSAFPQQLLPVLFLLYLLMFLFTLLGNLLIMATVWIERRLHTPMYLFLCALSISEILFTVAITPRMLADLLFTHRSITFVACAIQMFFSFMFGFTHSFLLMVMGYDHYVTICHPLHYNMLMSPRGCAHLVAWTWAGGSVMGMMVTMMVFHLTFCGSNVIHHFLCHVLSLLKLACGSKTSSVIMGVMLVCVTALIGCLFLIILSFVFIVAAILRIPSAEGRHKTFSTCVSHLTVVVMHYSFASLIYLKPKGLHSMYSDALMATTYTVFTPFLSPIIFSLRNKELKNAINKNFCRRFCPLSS
Summary of the method: as §1

[11] = target: T11, OR10H4 (Homo sapiens) (UniProt Q8NGA5)
T11 sequence (whole entry): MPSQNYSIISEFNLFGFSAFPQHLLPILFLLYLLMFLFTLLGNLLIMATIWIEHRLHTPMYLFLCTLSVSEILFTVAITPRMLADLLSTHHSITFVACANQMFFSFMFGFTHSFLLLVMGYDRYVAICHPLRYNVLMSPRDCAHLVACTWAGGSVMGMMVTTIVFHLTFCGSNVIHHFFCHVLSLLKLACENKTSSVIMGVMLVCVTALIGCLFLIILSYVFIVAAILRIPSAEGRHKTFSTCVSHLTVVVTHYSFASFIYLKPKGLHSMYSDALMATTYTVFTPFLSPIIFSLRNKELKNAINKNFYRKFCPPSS
Summary of the method: as §1

[12] = target: T12, OR10H5 (Homo sapiens) (UniProt Q8NGA6)
T12 sequence (whole entry): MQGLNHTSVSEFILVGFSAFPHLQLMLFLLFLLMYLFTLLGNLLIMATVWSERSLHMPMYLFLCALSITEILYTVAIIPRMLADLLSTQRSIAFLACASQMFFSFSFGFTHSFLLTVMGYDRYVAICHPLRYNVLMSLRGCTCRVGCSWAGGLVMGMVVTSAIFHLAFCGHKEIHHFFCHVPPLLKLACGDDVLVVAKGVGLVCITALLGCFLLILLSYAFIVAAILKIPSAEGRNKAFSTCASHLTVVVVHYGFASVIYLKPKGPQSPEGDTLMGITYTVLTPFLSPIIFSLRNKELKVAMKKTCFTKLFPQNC
Summary of the method: as §1

[13] = target: T13, OR10J1 (Homo sapiens) (UniProt P30954)
T13 sequence (whole entry): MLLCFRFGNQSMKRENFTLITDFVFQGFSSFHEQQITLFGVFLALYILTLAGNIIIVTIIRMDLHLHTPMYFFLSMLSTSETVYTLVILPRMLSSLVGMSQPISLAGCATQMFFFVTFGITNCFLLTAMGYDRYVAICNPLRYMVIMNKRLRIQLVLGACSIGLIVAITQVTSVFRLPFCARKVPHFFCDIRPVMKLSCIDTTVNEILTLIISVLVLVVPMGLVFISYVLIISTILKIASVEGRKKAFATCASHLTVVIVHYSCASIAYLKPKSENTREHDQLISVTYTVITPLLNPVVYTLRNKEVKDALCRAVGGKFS
Summary of the method: as §1

[14] = target: T14, OR10J3 (Homo sapiens) (UniProt Q5JRS4)
T14 sequence (whole entry): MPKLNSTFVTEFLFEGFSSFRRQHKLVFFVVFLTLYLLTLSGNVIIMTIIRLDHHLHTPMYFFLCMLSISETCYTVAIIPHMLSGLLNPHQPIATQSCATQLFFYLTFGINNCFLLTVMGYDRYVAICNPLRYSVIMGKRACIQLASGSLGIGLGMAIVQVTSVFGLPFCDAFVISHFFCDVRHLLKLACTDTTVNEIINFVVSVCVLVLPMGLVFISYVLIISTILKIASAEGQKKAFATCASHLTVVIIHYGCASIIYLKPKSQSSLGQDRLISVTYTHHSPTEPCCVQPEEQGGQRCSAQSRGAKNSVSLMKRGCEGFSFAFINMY
Summary of the method: as §1

[15] = target: T15, OR10J5 (Homo sapiens) (UniProt Q8NHC4)
T15 sequence (whole entry): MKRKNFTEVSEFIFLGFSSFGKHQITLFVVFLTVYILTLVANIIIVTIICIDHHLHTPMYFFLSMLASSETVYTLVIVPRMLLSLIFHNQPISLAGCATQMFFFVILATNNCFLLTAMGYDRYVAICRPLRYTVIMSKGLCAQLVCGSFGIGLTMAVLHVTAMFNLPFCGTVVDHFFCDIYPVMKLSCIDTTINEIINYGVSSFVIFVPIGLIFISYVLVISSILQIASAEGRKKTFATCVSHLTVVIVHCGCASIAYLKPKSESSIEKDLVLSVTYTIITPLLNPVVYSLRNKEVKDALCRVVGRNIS
Summary of the method: as §1

[16] = target: T16, OR10K1 (Homo sapiens) (UniProt Q8NGX5)
T16 sequence (whole entry): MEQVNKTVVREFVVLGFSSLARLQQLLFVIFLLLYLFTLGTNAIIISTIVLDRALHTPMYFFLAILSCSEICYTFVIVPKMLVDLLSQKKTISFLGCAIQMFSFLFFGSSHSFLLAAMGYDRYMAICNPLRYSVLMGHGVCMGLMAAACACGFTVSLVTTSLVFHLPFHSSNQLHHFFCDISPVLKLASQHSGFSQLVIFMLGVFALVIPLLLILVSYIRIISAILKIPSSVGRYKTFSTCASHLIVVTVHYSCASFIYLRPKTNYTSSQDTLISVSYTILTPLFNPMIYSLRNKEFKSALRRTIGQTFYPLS
Summary of the method: as §1

[17] = target: T17, OR10P1 (Homo sapiens) (UniProt Q8NGE3)
T17 sequence (whole entry): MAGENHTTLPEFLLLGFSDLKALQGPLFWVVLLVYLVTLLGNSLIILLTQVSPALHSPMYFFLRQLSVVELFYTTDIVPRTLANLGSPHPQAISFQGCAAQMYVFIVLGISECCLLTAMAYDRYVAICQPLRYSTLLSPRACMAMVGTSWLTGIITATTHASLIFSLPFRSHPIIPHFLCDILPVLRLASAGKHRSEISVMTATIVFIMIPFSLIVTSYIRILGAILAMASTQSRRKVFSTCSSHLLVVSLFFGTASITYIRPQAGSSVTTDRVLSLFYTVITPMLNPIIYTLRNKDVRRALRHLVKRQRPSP
Summary of the method: as §1

[18] = target: T18, OR10Q1 (Homo sapiens) (UniProt Q8NGQ4)
T18 sequence (whole entry): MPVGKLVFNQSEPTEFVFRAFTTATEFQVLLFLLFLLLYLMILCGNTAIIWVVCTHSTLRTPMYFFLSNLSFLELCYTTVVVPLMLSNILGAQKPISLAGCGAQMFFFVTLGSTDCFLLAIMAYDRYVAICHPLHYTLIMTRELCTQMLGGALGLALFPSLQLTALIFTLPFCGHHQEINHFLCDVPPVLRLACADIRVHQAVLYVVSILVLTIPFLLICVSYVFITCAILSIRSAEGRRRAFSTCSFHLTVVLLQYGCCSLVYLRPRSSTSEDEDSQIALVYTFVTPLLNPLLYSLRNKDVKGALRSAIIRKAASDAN
Summary of the method: as §1

Measured: odorant receptor agonist call;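 also: active if original authors judged signal statistically different from baseline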

CC1=C(O)C(=O)OC1C (stereo not drawn)
inactive: [1] | [2] | [3] | [4] | [5] | [6] | [7] | [8] | [9] | [10] | [11] | [12] | [13] | [14] | [15] | [16] | [17] | [18]
